Assay results published in paper PMC12177174 (iScience, 2025).
Values joined by “and” are separate entries in the source; they are usually repeats but may differ in a detail not shown here. Equal entries are not always repeated.

How the values were obtained:
Phase 1 Part 2 = assay type: in vivo, homo sapiens; conditions: Part 2 MAD pooled, n=26
How it was run: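 Healthy adults got test compound (5, 15 or 20 mg) or placebo once daily on day 1 and days 3–16. The first cohort had 6 active and 2 placebo; later cohorts had 8 active and 3 placebo, each starting with a 2:1 sentinel group. Participants were discharged day 19, with follow-up 6 ± 1 and 29 ± 2 days after the last dose. Events were graded by CTCAE, with investigator-assessed relatedness. Placebo was pooled.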

osteocalcin = assay: Serum bone turnover biomarker osteocalcin; assay type: in vivo, homo sapiens
How it was run: (§1)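 Participants got test compound (5, 15 or 20 mg) or placebo once daily on day 1 and days 3–16. Serum was drawn at screening and pre-dose on days 1, 5, 7, 12 and 16, and on days 22 (±1) and 45 (±2), at the same time as baseline. CTX-1, P1NP and osteocalcin were measured by electrochemiluminescence immunoassay and BSAP by sandwich ELISA. Results are percent change from baseline versus pooled placebo.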

Wnt7a = assay: Serum high-throughput proteomics; assay type: in vivo, homo sapiens; conditions: study day 16, 5, 15, 20 mg
[1] = tested on: alveolar epithelial type II cells; conditions: cited from earlier work
Phase 1 Part 1 = assay type: in vivo, homo sapiens
How it was run: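 Healthy adults were randomized to one oral dose of test compound (7, 20 or 40 mg; 6 active, 2 placebo per cohort), with a sentinel pair per cohort. Participants stayed in the unit ≥72 h post-dose, with follow-up at 6 ± 1 day. Adverse events were graded by CTCAE, and relatedness was assessed by the investigator. Placebo participants were pooled across cohorts.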

lung collagen deposition = conditions: cited from earlier work
BSAP = assay: Serum bone turnover biomarker BSAP; assay type: in vivo, homo sapiens
How it was run: as §1

[2] = Pharmacokinetics Part 1, single oral dose, plasma and urine; assay type: in vivo, homo sapiens
How it was run: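 Healthy adults (men and women of non-child-bearing potential) got one oral dose of test compound (7, 20 or 40 mg; 6 per cohort) or placebo. Plasma was sampled pre-dose, at 15 and 30 min, and at 1–48 h (72 h at 40 mg only). Urine was collected over 0–72 h intervals. Analysis was LC-MS/MS after protein precipitation (plasma 1.00–6000 nmol/L). t½ = ln(2)/λz. Dose proportionality was assessed graphically and by power model.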

Cc1cc(-c2nccc3c2ccn3CC(=O)Nc2ccc(-c3cnccn3)cn2)ccn1 [AZD5055]
Wheezing (Phase 1 Part 2): 0 n (%) | serum osteocalcin levels (osteocalcin; 15 and 20 mg doses): reductions | serum osteocalcin levels vs placebo (osteocalcin; lower doses): comparable to those in the placebo group | Serum Wnt7a levels (Wnt7a): reduced on study day 16 for all AZD5055 dose levels evaluated | differentiation of alveolar epithelial type II cells into alveolar type I cells [1]: increasing differentiation of alveolar epithelial type II cells into alveolar type I cells | Participants with at least one TEAE (Phase 1 Part 1; Part 1, 7 mg): 2 (33.3%) n (%) | Participants with a grade 2 TEAE of nsVT (Phase 1 Part 1; Part 1, 20 mg): One | Participants with at least one TEAE (Phase 1 Part 1; Part 1, 20 mg): 1 (16.7%) n (%) | Participants with at least one TEAE (Phase 1 Part 1; Part 1, 40 mg): 1 (16.7%) n (%) | Any TEAEs possibly related to the IMP (as assessed by investigator) (Phase 1 Part 1; Part 1 SAD pooled, N=18): 3 (16.7%) n (%) | Abdominal pain upper (Phase 1 Part 1; Part 1 SAD pooled, n=18): 1 (5.6) n (%) | Application site scab (Phase 1 Part 1; Part 1 SAD pooled, n=18): 1 (5.6) n (%) | Cardiac disorders (Phase 1 Part 1; Part 1 SAD pooled, n=18): 1 (5.6) n (%) | Coronavirus infection (Phase 1 Part 1; Part 1 SAD pooled, n=18): 0 n (%) | Cough (Phase 1 Part 1; Part 1 SAD pooled, n=18): 0 n (%) | Dermatitis contact (Phase 1 Part 1; Part 1 SAD pooled, n=18): 0 n (%) | Dizziness (Phase 1 Part 1; Part 1 SAD pooled, n=18): 1 (5.6) n (%) | Dysgeusia (Phase 1 Part 1; Part 1 SAD pooled, n=18): 0 n (%) | Epistaxis (Phase 1 Part 1; Part 1 SAD pooled, n=18): 0 n (%) | Erythema (Phase 1 Part 1; Part 1 SAD pooled, n=18): 0 n (%) | Folliculitis (Phase 1 Part 1; Part 1 SAD pooled, n=18): 0 n (%) | Gastrointestinal disorders (Phase 1 Part 1; Part 1 SAD pooled, n=18): 1 (5.6) n (%) | General disorders and administration site conditions (Phase 1 Part 1; Part 1 SAD pooled, n=18): 2 (11.1) n (%) | Headache (Phase 1 Part 1; Part 1 SAD pooled, n=18): 0 n (%) | Infections and infestations (Phase 1 Part 1; Part 1 SAD pooled, n=18): 0 n (%) | Injury, poisoning and procedural complications (Phase 1 Part 1; Part 1 SAD pooled, n=18): 0 n (%) | Limb injury (Phase 1 Part 1; Part 1 SAD pooled, n=18): 0 n (%) | Medical device site dermatitis (Phase 1 Part 1; Part 1 SAD pooled, n=18): 1 (5.6) n (%) | Nasal discomfort (Phase 1 Part 1; Part 1 SAD pooled, n=18): 0 n (%) | Nausea (Phase 1 Part 1; Part 1 SAD pooled, n=18): 1 (5.6) n (%) | Nervous system disorders (Phase 1 Part 1; Part 1 SAD pooled, n=18): 1 (5.6) n (%) | Participants with ≥1 TEAE (Phase 1 Part 1; Part 1 SAD pooled, n=18): 4 (22.2%) n (%) and 4 (22.2) n (%) | Participants with ≥1 TEAE leading to discontinuation of investigational product (Phase 1 Part 1; Part 1 SAD pooled, n=18): 0 n (%) | Participants with ≥1 TEAE of grade 1 severity (Phase 1 Part 1; Part 1 SAD pooled, n=18): 4 (22.2) n (%) | Participants with ≥1 TEAE of grade 2 severity (Phase 1 Part 1; Part 1 SAD pooled, n=18): 0 n (%) | Participants with ≥1 TEAE of grade 3 severity (Phase 1 Part 1; Part 1 SAD pooled, n=18): 0 n (%) | Participants with ≥1 TESAE (Phase 1 Part 1; Part 1 SAD pooled, n=18): 0 n (%) | Photophobia (Phase 1 Part 1; Part 1 SAD pooled, n=18): 0 n (%) | Post procedural erythema (Phase 1 Part 1; Part 1 SAD pooled, n=18): 0 n (%) | Post procedural inflammation (Phase 1 Part 1; Part 1 SAD pooled, n=18): 0 n (%) | Procedural pain (Phase 1 Part 1; Part 1 SAD pooled, n=18): 0 n (%) | Respiratory, thoracic and mediastinal disorders (Phase 1 Part 1; Part 1 SAD pooled, n=18): 1 (5.6) n (%) | Sensation of foreign body (Phase 1 Part 1; Part 1 SAD pooled, n=18): 0 n (%) | Skin abrasion (Phase 1 Part 1; Part 1 SAD pooled, n=18): 0 n (%) | Skin and subcutaneous tissue disorders (Phase 1 Part 1; Part 1 SAD pooled, n=18): 0 n (%) | Suture rupture (Phase 1 Part 1; Part 1 SAD pooled, n=18): 0 n (%) | Ventricular tachycardia (Phase 1 Part 1; Part 1 SAD pooled, n=18): 1 (5.6) n (%) | Vessel puncture site haematoma (Phase 1 Part 1; Part 1 SAD pooled, n=18): 0 n (%) | Vision blurred (Phase 1 Part 1; Part 1 SAD pooled, n=18): 0 n (%) | Vomiting (Phase 1 Part 1; Part 1 SAD pooled, n=18): 1 (5.6) n (%) | Wheezing (Phase 1 Part 1; Part 1 SAD pooled, n=18): 1 (5.6) n (%) | Deaths, SAEs, AEs of CTCAE grade 3 or higher (Phase 1 Part 1; Parts 1 and 2): No deaths, serious adverse events (SAEs) or AEs of CTCAE grade 3 or higher were reported | Participants with a TEAE of nsVT during the study (Phase 1 Part 1; Parts 1 and 2): Three | clinical laboratory results, vital signs, physical examinations, ECGs, oxygen saturation (Phase 1 Part 1; Parts 1 and 2): no clinically significant changes | Overall safety and tolerability (Phase 1 Part 1; both study parts): safe and well tolerated | collagen deposition in the lungs (lung collagen deposition): reduced collagen deposition in the lungs | serum BSAP levels (BSAP; 20 mg dose): reductions | serum BSAP levels vs placebo (BSAP; lower doses): comparable to those in the placebo group | mean terminal elimination half-life ([2]; after a single dose, across dose cohorts): 10 to 11 h | median time to maximum plasma concentration (tmax) ([2]; oral, across dose cohorts): 1 to 1.5 h | Dose proportionality (power-model approach) ([2]; single doses 7-40 mg): behaves dose-proportionally
